Test results from ChEMBL document CHEMBL4229460, “Design and biological evaluation of novel hybrids of 1, 5-diarylpyrazole and Chrysin for selective COX-2 inhibition” (Bioorg Med Chem, 2018).

Key:
HeLa [1] = assay: Cell cycle arrest in human HeLa cells assessed as accumulation at S phase at 1.25 uM after 24 hrs by propidium iodide staining based flow cytometry (reference value: 18.16%); type: functional
B16-F10 = assay: Antiproliferative activity against mouse B16F10 cells after 48 hrs by MTT assay; type: functional, cell-based; settings: B16-F10, 48 h
In short: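 Cells kept in DMEM with 10% FBS, penicillin/streptomycin, 37 °C, 5% CO₂. Seeded at 5 × 10⁴ cells/well and allowed to adhere 12 h. Exposed to 0, 0.1, 1, 10 and 100 μM (final) for 48 h. Viability read by MTT reduction at OD 570 nm with 630 nm reference. IC50 reported as mean ± SD of three independent experiments.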

HeLa [2] = assay: Induction of apoptosis in human HeLa cells assessed as necrotic cells at 5 uM after 48 hrs by Annexin-V-FITC/propidium iodide staining based flow cytometry (reference value: 1.12%); type: functional
In short: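 HeLa cells in DMEM with 10% FBS, penicillin/streptomycin, 37 °C, 5% CO₂; seeded 2 × 10⁵ cells/well in six-well plates, treated at 0, 1.25, 2.5, 5 and 10 μM for 24 h, or at 5 μM for 12, 24, 36 or 48 h. Cells trypsinized, washed in ice-cold PBS, stained in binding buffer with Annexin V-FITC and PI for 10 min in the dark, then analyzed by flow cytometry.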

HeLa [3] = assay: Induction of apoptosis in human HeLa cells assessed as live cells at 2.5 uM after 24 hrs by Annexin-V-FITC/propidium iodide staining based flow cytometry (reference value: 94.6%); type: functional
In short: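 HeLa seeded at 2 × 10⁵ cells/well. Dose series was 0, 1.25, 2.5, 5 and 10 μM for 24 h; time course was 5 μM for 12, 24, 36 or 48 h. Trypsinized and washed in ice-cold PBS, then stained in binding buffer with Annexin V-FITC and PI for 10 min in the dark. Flow cytometry scored early (Annexin⁺/PI⁻) and late (Annexin⁺/PI⁺) apoptotic cells.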

COc1ccc(-c2cc(COC(=O)COc3cc(O)c4c(=O)cc(-c5ccccc5)oc4c3)nn2-c2ccc(C)cc2)cc1
Activity (HeLa [1]): 17.96%
IC50 (B16-F10): 10.4 µM
Activity (HeLa [2]): 1.43%
Activity (HeLa [3]): 74.5%
